In the library only some 2.5% were active in any assay of this set; here they are far more common.
SMARCA2 activ = increases SMARCA2 function in MMTV reporter cells. MG213 cells, MMTV-luciferase reporter, dexamethasone, overnight. activation, % at 9.1 µM. hit rate 1% among 370,000; in the data active means activation above about 7.8%
Vif imaging = blocks HIV Vif function; AID 602346; hit rate 0.35% among 340,000; HEK293T cells, Vif self-association by quenched fluorescence, imaging, 24 h; inhibition, % at 7.49 µM; in the data active means inhibition above about 50%, passing the limit was not always enough; inconclusive means no clear call, values can overlap the other calls; inactive means below about 31%
H9c2 TAG inh = triacylglycerol accumulation inhibition; H9c2 cells, Nile Red lipid (TAG) fluorescence; cells loaded with 200 µM oleic acid; inhibition, % at 12.5 µM; hit rate 0.66% among 230,000; AID 651582;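 active means pattern-corrected inhibition of lipid staining of at least 50% with the nuclear-stain viability signal not falling by more than 50%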
SR-BI DiI-HDL act = activators of SR-BI mediated HDL lipid uptake. activation, % at 12.5 µM. hit rate 0.096% among 320,000. CHO ldlA[mSR-BI] cells, DiI-HDL uptake fluorescence, 3 h; 100 = double the neutral-control signal;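 active means mean replicate activation of at least 60% and every replicate at or above 60%; inconclusive means mean or all-replicate condition met, but not both; inactive means mean below 60% and not all replicates reaching 60%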
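system = CHO ldlA[mSR-BI] cells, LDL receptor-null, SR-BI overexpressing | medium = Ham's F12 with 0.5% BSA, HEPES 25 mM, pH 7.4 | probe or stimulus = DiI-HDL 10 µg/mL | compound dosing = single-point compound dose | incubation = compound exposure 3 h, 37 °C | technique = DiI fluorescence, bottom read | read-out = cell-associated DiI fluorescence as measure of HDL uptake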
SR-BI HDL uptake = blocks mouse SR-BI lipid uptake from DiI-HDL. Q61009. ldlA[mSR-BI] CHO cells, DiI-HDL uptake fluorescence, 3 h. inhibition, % at 12.5 µM. hit rate 0.96% among 320,000;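 active means mean replicate inhibition of at least 70% and a set share of replicates each scoring 70 or more; inconclusive means meets just one of the two criteria; inactive means fails both criteria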
Target sequence (Q61009 whole entry, looked up): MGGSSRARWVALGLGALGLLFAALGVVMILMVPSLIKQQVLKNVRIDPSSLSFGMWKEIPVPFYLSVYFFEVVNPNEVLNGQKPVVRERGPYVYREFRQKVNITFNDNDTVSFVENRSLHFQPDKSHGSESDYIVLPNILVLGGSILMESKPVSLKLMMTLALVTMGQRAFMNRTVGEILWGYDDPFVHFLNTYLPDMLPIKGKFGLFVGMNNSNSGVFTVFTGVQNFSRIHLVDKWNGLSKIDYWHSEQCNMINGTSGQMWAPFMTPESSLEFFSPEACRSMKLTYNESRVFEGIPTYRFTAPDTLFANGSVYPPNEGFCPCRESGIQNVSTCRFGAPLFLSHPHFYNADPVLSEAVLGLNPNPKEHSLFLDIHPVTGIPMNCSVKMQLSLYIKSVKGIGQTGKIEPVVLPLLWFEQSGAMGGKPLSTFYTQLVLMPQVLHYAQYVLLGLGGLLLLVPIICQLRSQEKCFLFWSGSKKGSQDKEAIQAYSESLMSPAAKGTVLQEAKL
Numbers stand for hits; – = inactive; ? = inconclusive; · = not tested or not shown.

SMILES	SMARCA2 activ	Vif imaging	H9c2 TAG inh	SR-BI DiI-HDL act	SR-BI HDL uptake
O=[N+]([O-])c1ccc(N2CCOCC2)c2c1no[n+]2[O-]	–	106	121	·	·
CC(C)N1CC=C(c2c[nH]c3ccccc23)CC1	–	·	·	–	–
O=C(O)C(Br)Br	–	·	·	·	·
COC(=O)C[C@]1(C(=O)OC)CN(C#N)N(c2ccc(Cl)cc2)C12c1ccccc1-c1ccccc12	–	57	–	–	–
CCN(CC)C(=O)c1ccc(NC(=O)c2ccc(-c3nn(C)c(=O)c4ccccc34)cc2)cc1	–	–	–	–	81
COc1cc(C(=O)NN=Cc2ccc(N(CCCl)CCCl)cc2)cc(OC)c1OC	–	–	–	–	76
COc1ccc(O)c2c(=O)c3c(OC)cc4c(c3oc12)C1C=COC1O4 (stereo not drawn)	–	73	·	–	–
COc1ccc2c(c1)NP(=S)(Oc1ccccc1)N2 (stereo not drawn)	–	–	·	–	–
CS(=O)(=O)c1ccc(C2=C(CNC(=O)c3cccs3)[C@H]3CC[C@@H](C2)N3Cc2ccccc2)cc1	–	–	–	·	·
Fc1ccccc1CNC1CN2CCC1CC2 (stereo not drawn)	–	–	–	–	–
O=C(NC1(C(F)(F)F)Oc2ccc(Cl)cc2O1)N1CCC2(CC1)OCCO2 (stereo not drawn)	–	78	–	–	–
COc1cc2c3cc1Oc1c(OC)c(OC)cc4c1[C@H](Cc1ccc(cc1)Oc1cc(ccc1O)C[C@H]3N(C)CC2)N(C)CC4	–	–	–	–	–
O=C(c1cc2cc(Br)ccc2[nH]1)N1CCC2(CC1)OCCO2	–	–	·	424	–
Cc1ccc(S(=O)(=O)CC(=O)c2cc(C)c(OC(=O)N(C)C)c(C)c2)cc1	–	–	–	–	–
COC1CCC(OC2CC(C3(C)CCC4(CC(O)C(C)C(C(C)/C=C(\C)C(=O)C(C)CC(C)C(=O)O)O4)O3)OC3(OC(C4OC(O)(CO)C(C)CC4C)CC3C)C2C)OC1C (stereo not drawn)	–	–	97	–	–
COC(=O)C1C(c2ccc(I)cc2)CC2CCC1N2C (stereo not drawn)	–	·	·	·	·
Cc1cccc(C2=NCC(=O)N(CC(=O)NCc3ccco3)c3sc4c(c32)CCCC4)c1	–	–	·	–	77
CCn1c(=O)n(CC)c2cc([N+](=O)[O-])c(N3CCNCC3)cc21	–	–	–	–	–
CC(C)c1ccc(-n2c(O)c(/C=N/NC(=O)c3ccccc3O)c(=O)[nH]c2=S)cc1	–	–	–	–	107
CCCC(=O)c1cc(CP(=O)(OCC)OCC)oc1C	–	50	–	·	·
COC(=O)C1=C(C(=O)OC)C2OC1c1cc3ccccc3cc12	–	–	70	–	–
COc1cc(C2c3cc4c(cc3CC3COC(=O)C32)OCO4)cc(OC)c1O (stereo not drawn)	–	60	–	–	–
Cc1nc2ccccc2c(=O)n1/N=C/c1cc(Br)cc(Br)c1O	–	–	–	–	85
S=P(NCCNP(=S)(N1CC1)N1CC1)(N1CC1)N1CC1	–	–	–	–	–
COc1ccc2c(c1)[C@@]13CCC=C[C@H]1[C@@H](C2)NCC3	–	61	–	–	–
SMILES	SMARCA2 activ	Vif imaging	H9c2 TAG inh	SR-BI DiI-HDL act	SR-BI HDL uptake
CN1CCC(N(C)c2nc(-c3ccc([N+](=O)[O-])cc3)nc3ccccc23)CC1	–	–	59	–	–
Cc1ccc(C(O)(C(=O)OC(C)C)C(O)c2ccccc2)cc1 (stereo not drawn)	–	·	·	·	·
C=C1C(=O)OC2CC3(C)OC3C3OC3C3=CC(OC3=O)C12 (stereo not drawn)	–	86	·	·	·
O=C1NC(=O)C(=Cc2ccc(-c3ccccc3[N+](=O)[O-])o2)C(=O)N1	–	–	–	–	77
CC(C)c1ccc(-n2c(O)c(/C=N/NC(=O)c3ccncc3)c(=O)[nH]c2=O)cc1	–	–	·	–	–
COc1cc(C(=O)Nc2ccc(Br)cc2C(=O)c2ccccc2)cc(OC)c1OC	–	–	–	–	81
CC(=O)O[C@H]1CC[C@@]2(C)C(=CC(=O)C3C2CC[C@@]2(C)C3C[C@H](OC(C)=O)[C@@H]2OC(C)=O)C1 (stereo partly drawn)	–	–	–	66	–
CN1C2CCC1/C(=C/c1ccccn1)C(=O)/C2=C\c1ccccn1	–	106	·	–	–
O=c1[nH]c2cc(Cl)ccc2n1C1CCN(Cc2ccc(-c3nc4ccccc4nc3-c3ccccc3)cc2)CC1	–	·	·	·	·
Cc1cc(N(CCCl)CCCl)ccc1C=Cc1ccncn1	–	77	–	–	76
CC(C)(C)C(=O)O[C@H]1CC[C@@]2(C)C(=CC(=O)C3C2CC[C@]2(C)C(=O)CCC32)C1 (stereo partly drawn)	–	?	–	–	–
Cc1cc(N2CCNC[C@H]2C)ccc1N1CCN[C@H](C)C1	–	·	·	·	·
COc1ccc2c(c1)C13CCN(C)C(C2)C1CCC1(C3)OCCO1 (stereo not drawn)	–	–	–	–	–
COc1cc2c3c(c1OC)Oc1ccc(cc1)C[C@H]1c4c(cc(OC)c(OC)c4Oc4ccc(cc4)C[C@@H]3N(C)CC2)CCN1C	–	–	86	–	–
O=C(CNC(=O)c1ccc(Br)cc1)Nc1ccc(Br)cc1C(=O)c1ccccc1	–	–	·	–	–
N#CCC[C@@H]1CC[C@]2(CCCN(Cc3ccncc3)C2)O1	–	·	·	·	·
O=C(N/N=C/c1c(O)n(C2CCCCC2)c(=S)[nH]c1=O)c1ccccc1O	–	–	·	–	130
CN(C)C(=O)Oc1ccc(C(=O)c2ccccc2)cc1	7.9	–	·	–	–
COc1ccc(CN2C(=O)NC(=O)/C(=C/c3ccc(OC)c(OC)c3OC)C2=O)cc1	–	–	–	380	–
c1ccc(N2[C@@H]3CC[C@H]2c2ccncc2C3)cc1	–	·	·	·	·
COC(=O)C1=C(c2ccc(S(C)(=O)=O)cc2)C[C@@H]2CC[C@H]1N2C(=O)NCCCOC(C)C	–	–	–	–	–
CCOC(=O)C1=C(C)N(C)C2(C)CC1c1ccccc1O2 (stereo not drawn)	–	–	–	–	–
CCCCC(=O)N/N=C/c1c(O)n(Cc2ccco2)c(=O)[nH]c1=O	–	–	·	–	–
O=C(N/N=C/c1c(O)n(Cc2ccco2)c(=O)[nH]c1=O)c1ccccc1O	–	–	–	–	80
CNC(=S)N1CCn2cccc2C1c1cccnc1 (stereo not drawn)	–	–	–	–	–
SMILES	SMARCA2 activ	Vif imaging	H9c2 TAG inh	SR-BI DiI-HDL act	SR-BI HDL uptake
CCN(CC)C(=O)c1ccc(NC(=O)Cn2nc(C)c3ccccc3c2=O)cc1	–	–	·	–	–
Ic1ccccc1CN[C@@H]1C2CCN(CC2)[C@@H]1C(c1ccccc1)c1ccccc1	–	–	74	–	–
COC(=O)C1C(c2ccccc2)CC2CCC1N2C (stereo not drawn)	–	·	·	·	·
O=S1(=O)N(CCN2CC=C(c3c[nH]c4cc(F)ccc34)CC2)c2cccc3c2N1CCC3	–	–	–	–	79
Cc1ccccc1-n1c(/C=C/c2ccccn2)nc2ccccc2c1=O	–	–	·	–	–
C=CCN1C[C@H](C)N(C(c2ccc(C(=O)N(CC)CC)cc2)c2cccc(OC)c2)CC1C (stereo partly drawn)	–	·	·	·	·
COC(=O)[C@H]1C[C@@]2(C)c3ccccc3N[C@H]2N1	–	·	·	·	·
